Source: ChEMBL document CHEMBL4765302, “Design, synthesis and biological evaluation of novel histone deacetylase1/2 (HDAC1/2) and cyclin-dependent Kinase2 (CDK2) dual inhibitors against malignant cancer” (Eur J Med Chem, 2020)
Blank lines part the entries; values can stand above or below the compound they belong to.

Experiments:
NCI-H460 [1] = test: Antiproliferative activity against human NCI-H460 cells assessed as reduction in cell growth incubated for 72 hrs by CCK-8 assay; type: functional, cell-based; conditions: NCI-H460, 72 h
How it was run: (§1)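 IC50 by CCK-8 assay across five solid-tumour lines (HCT116, HepG2, H460, HeLa, A375). Run only for compounds chosen after the single-concentration screen, with CS055 and roscovitine as references.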

HeLa [2] = test: Induction of apoptosis in human HeLa cells assessed as early apoptotic cells at 2 uM incubated for 48 hrs by annexin V-FITC and PI staining based flow cytometry (reference value: 0.528 %); type: functional
A-375 [3] = test: Induction of apoptosis in human A-375 cells assessed as necrotic cells at 2 uM incubated for 48 hrs by annexin V-FITC and PI staining based flow cytometry (reference value: 0.139 %); type: functional
NCI-H460 [4] = test: Induction of apoptosis in human NCI-H460 cells assessed as necrotic cells at 2 uM incubated for 48 hrs by annexin V-FITC and PI staining based flow cytometry (reference value: 0.632 %); type: functional
NCI-H460 [5] = test: Induction of apoptosis in human NCI-H460 cells assessed as early apoptotic cells at 2 uM incubated for 48 hrs by annexin V-FITC and PI staining based flow cytometry (reference value: 2.88 %); type: functional
HepG2 [6] = test: Antiproliferative activity against human HepG2 cells assessed as reduction in cell growth at 2 uM incubated for 72 hrs by CCK-8 assay relative to control; type: functional
HeLa [7] = test: Induction of apoptosis in human HeLa cells assessed as necrotic cells at 2 uM incubated for 48 hrs by annexin V-FITC and PI staining based flow cytometry (reference value: 0.124 %); type: functional
HCT-116 [8] = test: Induction of apoptosis in human HCT-116 cells assessed as late apoptotic cells at 2 uM incubated for 48 hrs by annexin V-FITC and PI staining based flow cytometry (reference value: 1.88 %); type: functional
A-375 [9] = test: Induction of apoptosis in human A-375 cells assessed as late apoptotic cells at 2 uM incubated for 48 hrs by annexin V-FITC and PI staining based flow cytometry (reference value: 2.24 %); type: functional
HCT-116 [10] = test: Induction of apoptosis in human HCT-116 cells assessed as early apoptotic cells at 2 uM incubated for 48 hrs by annexin V-FITC and PI staining based flow cytometry (reference value: 4.14 %); type: functional
A-375 [11] = test: Induction of apoptosis in human A-375 cells assessed as early apoptotic cells at 2 uM incubated for 48 hrs by annexin V-FITC and PI staining based flow cytometry (reference value: 1.34 %); type: functional
HeLa [12] = test: Induction of apoptosis in human HeLa cells assessed as viable cells at 2 uM incubated for 48 hrs by annexin V-FITC and PI staining based flow cytometry (reference value: 98.5 %); type: functional; conditions: read-out: Activity
HeLa [13] = test: Antiproliferative activity against human HeLa cells assessed as reduction in cell growth incubated for 72 hrs by CCK-8 assay; type: functional, cell-based; how it was run: as §1
HCT-116 [14] = test: Antiproliferative activity against human HCT-116 cells assessed as reduction in cell growth incubated for 72 hrs by CCK-8 assay; type: functional, cell-based; conditions: HCT-116, 72 h; how it was run: as §1
Histone deacetylase 2 = Histone deacetylase 2 (Homo sapiens, UniProt Q92769); test: Inhibition of recombinant human HDAC2 using FLUOR-DE-LYS-Green as substrate incubated for 10 mins followed by substrate addition and measured after 30 mins by fluorescence based assay
How it was run: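 IC50 values reported as means of at least two separate determinations, expressed as mean ±SD.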

A-375 [15] = test: Antiproliferative activity against human A-375 cells assessed as reduction in cell growth incubated for 72 hrs by CCK-8 assay; type: functional, cell-based; conditions: A-375, 72 h; how it was run: as §1
NCI-H460 [16] = test: Induction of apoptosis in human NCI-H460 cells assessed as viable cells at 2 uM incubated for 48 hrs by annexin V-FITC and PI staining based flow cytometry (reference value: 90.4 %); type: functional; conditions: read-out: Activity
NCI-H460 [17] = test: Antiproliferative activity against human H460 cells assessed as reduction in cell growth at 8 uM incubated for 72 hrs by CCK-8 assay relative to control; type: functional
HepG2 [18] = test: Antiproliferative activity against human HepG2 cells assessed as reduction in cell growth incubated for 72 hrs by CCK-8 assay; type: functional, cell-based; conditions: HepG2, 72 h; how it was run: as §1
HCT-116 [19] = test: Induction of apoptosis in human HCT-116 cells assessed as necrotic cells at 2 uM incubated for 48 hrs by annexin V-FITC and PI staining based flow cytometry (reference value: 0.124 %); type: functional
HCT-116 [20] = test: Antiproliferative activity against human HCT-116 cells assessed as reduction in cell growth at 2 uM incubated for 72 hrs by CCK-8 assay relative to control; type: functional
HCT-116 [21] = test: Induction of apoptosis in human HCT-116 cells assessed as viable cells at 2 uM incubated for 48 hrs by annexin V-FITC and PI staining based flow cytometry (reference value: 93.9 %); type: functional; conditions: read-out: Activity
HCT-116 [22] = test: Antiproliferative activity against human HCT-116 cells assessed as reduction in cell growth at 8 uM incubated for 72 hrs by CCK-8 assay relative to control; type: functional
NCI-H460 [23] = test: Antiproliferative activity against human H460 cells assessed as reduction in cell growth at 2 uM incubated for 72 hrs by CCK-8 assay relative to control; type: functional
NCI-H460 [24] = test: Induction of apoptosis in human NCI-H460 cells assessed as late apoptotic cells at 2 uM incubated for 48 hrs by annexin V-FITC and PI staining based flow cytometry (reference value: 6.11 %); type: functional
HepG2 [25] = test: Antiproliferative activity against human HepG2 cells assessed as reduction in cell growth at 8 uM incubated for 72 hrs by CCK-8 assay relative to control; type: functional
A-375 [26] = test: Induction of apoptosis in human A-375 cells assessed as viable cells at 2 uM incubated for 48 hrs by annexin V-FITC and PI staining based flow cytometry (reference value: 96.3 %); type: functional; conditions: read-out: Activity
HeLa [27] = test: Induction of apoptosis in human HeLa cells assessed as late apoptotic cells at 2 uM incubated for 48 hrs by annexin V-FITC and PI staining based flow cytometry (reference value: 0.870 %); type: functional

Chain of Histone deacetylase 2 (Q92769 whole entry): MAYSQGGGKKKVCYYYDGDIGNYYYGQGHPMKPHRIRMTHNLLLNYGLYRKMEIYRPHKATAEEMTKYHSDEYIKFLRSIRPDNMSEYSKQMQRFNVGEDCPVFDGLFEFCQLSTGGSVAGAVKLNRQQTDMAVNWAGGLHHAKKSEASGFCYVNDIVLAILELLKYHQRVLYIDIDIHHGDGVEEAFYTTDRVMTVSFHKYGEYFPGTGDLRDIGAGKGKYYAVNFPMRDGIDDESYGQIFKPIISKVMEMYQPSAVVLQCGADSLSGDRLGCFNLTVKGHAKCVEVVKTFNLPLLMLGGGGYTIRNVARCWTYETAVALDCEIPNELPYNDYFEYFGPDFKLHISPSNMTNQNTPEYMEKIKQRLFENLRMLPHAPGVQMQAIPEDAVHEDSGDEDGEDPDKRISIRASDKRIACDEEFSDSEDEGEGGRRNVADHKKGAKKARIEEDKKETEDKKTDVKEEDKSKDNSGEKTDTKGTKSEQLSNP

IC50 (NCI-H460 [1]): 13.3 µM | IC50 (HeLa [13]): 11 µM | IC50 (HCT-116 [14]): 1.49 µM | IC50 (Histone deacetylase 2): 0.0665 µM | IC50 (A-375 [15]): 6.72 µM | IC50 (HepG2 [18]): 11.7 µM
Structure (SMILES): Nc1ccc(F)cc1NC(=O)c1ccc(CNC(=O)/C=C/c2cccnc2)cc1
Activity (HeLa [2]): 0.555% | Activity (A-375 [3]): 1.73% | Activity (NCI-H460 [4]): 0.543% | Activity (NCI-H460 [5]): 14.7% | inhibition at 2 µM (HepG2 [6]): 8.36% | Activity (HeLa [7]): 0.103% | Activity (HCT-116 [8]): 3.12% | Activity (A-375 [9]): 49.5% | Activity (HCT-116 [10]): 54.6% | Activity (A-375 [11]): 14.2% | viability at 2 µM (HeLa [12]): 98.3% | viability at 2 µM (NCI-H460 [16]): 69.6% | inhibition at 8 µM (NCI-H460 [17]): 38.2% | Activity (HCT-116 [19]): 0.985% | inhibition at 2 µM (HCT-116 [20]): 65.7% | viability at 2 µM (HCT-116 [21]): 41.3% | inhibition at 8 µM (HCT-116 [22]): 73.4% | inhibition at 2 µM (NCI-H460 [23]): 1.73% | Activity (NCI-H460 [24]): 15.1% | inhibition at 8 µM (HepG2 [25]): 40.6% | viability at 2 µM (A-375 [26]): 34.5% | Activity (HeLa [27]): 1.04%

Structure (SMILES): CC[C@H](CO)Nc1nc(NCc2ccccc2)c2ncn(C(C)C)c2n1 [SELICICLIB]
IC50 (NCI-H460 [1]): 11.9 µM | Activity (HeLa [2]): 4.04% | Activity (A-375 [3]): 0.189% | Activity (NCI-H460 [4]): 3.09% | Activity (NCI-H460 [5]): 14% | inhibition at 2 µM (HepG2 [6]): 12% | Activity (HeLa [7]): 0.424% | Activity (HCT-116 [8]): 4.24% | Activity (A-375 [9]): 42.3% | Activity (HCT-116 [10]): 83.9% | Activity (A-375 [11]): 7.03% | viability at 2 µM (HeLa [12]): 88.4% | IC50 (HeLa [13]): 11.2 µM | IC50 (HCT-116 [14]): 6.76 µM | IC50 (A-375 [15]): 11.8 µM | viability at 2 µM (NCI-H460 [16]): 47% | inhibition at 8 µM (NCI-H460 [17]): 15.6% | IC50 (HepG2 [18]): 8.53 µM | Activity (HCT-116 [19]): 0.24% | inhibition at 2 µM (HCT-116 [20]): 23.5% | viability at 2 µM (HCT-116 [21]): 11.6% | inhibition at 8 µM (HCT-116 [22]): 29.1% | inhibition at 2 µM (NCI-H460 [23]): 7.73% | Activity (NCI-H460 [24]): 36% | inhibition at 8 µM (HepG2 [25]): 22.1% | viability at 2 µM (A-375 [26]): 50.5% | Activity (HeLa [27]): 7.16%
